Results as given in ChEMBL document CHEMBL3600323, “Structure-Activity and Structure-Property Relationship and Exploratory in Vivo Evaluation of the Nanomolar Keap1-Nrf2 Protein-Protein Interaction Inhibitor” (J Med Chem, 2015).
Values after ≈ are worked out from the molar mass of the structure shown. Active and inactive are the calls of the source. The rule behind the calls is not given here.

Legend:
[1] = Solubility of the compound; type: physicochemical
Procedure, shortened: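 Intrinsic solubility determined by the pH-metric method, a potentiometric acid−base titration, using the pSOL model.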

[2] = biological target: Keap1/Nrf2 (Homo sapiens, UniProt Q14145); assay: Inhibition of Keap1 Kelch domain-Nrf2 ETGE (unknown origin) protein-protein interaction incubated for 30 mins by fluorescence polarization competition assay
Keap1/Nrf2, sequence (Q16236 whole entry, the tested form may be a part): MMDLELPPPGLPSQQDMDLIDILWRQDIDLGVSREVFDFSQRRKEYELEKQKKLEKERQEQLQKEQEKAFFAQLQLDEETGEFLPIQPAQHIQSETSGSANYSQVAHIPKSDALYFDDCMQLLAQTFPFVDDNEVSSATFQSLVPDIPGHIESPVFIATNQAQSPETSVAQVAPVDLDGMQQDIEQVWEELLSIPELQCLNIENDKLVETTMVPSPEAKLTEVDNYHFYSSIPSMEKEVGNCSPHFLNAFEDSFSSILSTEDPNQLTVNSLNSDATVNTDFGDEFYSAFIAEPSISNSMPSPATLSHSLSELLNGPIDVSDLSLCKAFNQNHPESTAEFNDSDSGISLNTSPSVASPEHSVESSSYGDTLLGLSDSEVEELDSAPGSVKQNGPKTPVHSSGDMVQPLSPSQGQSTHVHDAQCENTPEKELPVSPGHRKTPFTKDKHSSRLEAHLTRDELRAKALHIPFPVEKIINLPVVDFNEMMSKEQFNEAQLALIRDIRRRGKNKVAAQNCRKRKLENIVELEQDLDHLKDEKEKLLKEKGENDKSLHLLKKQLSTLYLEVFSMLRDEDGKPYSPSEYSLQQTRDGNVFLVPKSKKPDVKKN
Keap1/Nrf2, sequence (Q14145 whole entry, the tested form may be a part): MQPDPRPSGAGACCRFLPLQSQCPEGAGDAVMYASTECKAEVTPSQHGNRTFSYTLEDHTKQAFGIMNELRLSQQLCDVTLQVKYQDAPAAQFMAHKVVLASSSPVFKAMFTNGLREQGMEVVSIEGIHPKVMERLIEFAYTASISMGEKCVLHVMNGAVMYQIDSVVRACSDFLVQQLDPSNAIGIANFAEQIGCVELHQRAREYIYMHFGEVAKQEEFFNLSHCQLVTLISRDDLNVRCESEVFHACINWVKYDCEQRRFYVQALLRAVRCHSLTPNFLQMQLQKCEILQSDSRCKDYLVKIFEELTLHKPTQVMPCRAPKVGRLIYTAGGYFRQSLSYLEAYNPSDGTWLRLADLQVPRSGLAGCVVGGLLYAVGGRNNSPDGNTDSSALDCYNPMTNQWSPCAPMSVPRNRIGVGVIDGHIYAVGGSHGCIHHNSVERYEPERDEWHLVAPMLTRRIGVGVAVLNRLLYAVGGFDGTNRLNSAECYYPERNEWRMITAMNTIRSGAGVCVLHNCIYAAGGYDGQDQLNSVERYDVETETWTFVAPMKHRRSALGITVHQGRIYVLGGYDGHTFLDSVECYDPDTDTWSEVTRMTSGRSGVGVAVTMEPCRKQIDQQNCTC

[3] = Lipophilicity, log D of the compound; type: physicochemical; conditions: octanol/water
Procedure, shortened: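 log D at pH 7.4 measured by Avdeef−Bucher potentiometric titration on a Gemini Profiler instrument.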

[4] = system: Mus musculus; assay: Anti-inflammatory in LPS-challenged C57BL/6 mouse model of acute inflammation assessed as reduction in TNFalpha level at 10 mg/kg, ip for 3 days pre-treated for 3 days followed by LPS challenge 24 hrs after last dose and measured 5 hrs post LPS challenge by ELISA method; type: functional, organism-based
Procedure, shortened: (§1)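 Female C57BL/6 mice (12−16 weeks), randomised, n = 10 per group; single daily IP injection on days −3, −2, −1, then 300 μg LPS IP 24 h after the last dose (day 0). Controls were saline-only and saline plus LPS, with dexamethasone 10 mg/kg/day as positive control. Sera taken 5 h post-LPS; plasma frozen at −20 °C and cytokines read by double-sandwich ELISA; mean ± SEM.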

[5] = system: Mus musculus; assay: Anti-inflammatory in LPS-challenged C57BL/6 mouse model of acute inflammation assessed as reduction in IFNgamma level at 10 mg/kg, ip for 3 days pre-treated for 3 days followed by LPS challenge 24 hrs after last dose and measured 5 hrs post LPS challenge by ELISA method; type: functional, organism-based; procedure, shortened: as §1
[6] = system: Mus musculus; assay: Anti-inflammatory in LPS-challenged C57BL/6 mouse model of acute inflammation assessed as reduction in IL6 level at 10 mg/kg, ip for 3 days pre-treated for 3 days followed by LPS challenge 24 hrs after last dose and measured 5 hrs post LPS challenge by ELISA method; type: functional, organism-based; procedure, shortened: as §1
[7] = system: Mus musculus; assay: Anti-inflammatory in LPS-challenged C57BL/6 mouse model of acute inflammation assessed as reduction in IL12 level at 10 mg/kg, ip for 3 days pre-treated for 3 days followed by LPS challenge 24 hrs after last dose and measured 5 hrs post LPS challenge by ELISA method; type: functional, organism-based; procedure, shortened: as §1
[8] = system: Mus musculus; assay: Anti-inflammatory in LPS-challenged C57BL/6 mouse model of acute inflammation assessed as reduction in IL17 level at 10 mg/kg, ip for 3 days pre-treated for 3 days followed by LPS challenge 24 hrs after last dose and measured 5 hrs post LPS challenge by ELISA method; type: functional, organism-based; procedure, shortened: as §1
[9] = system: Mus musculus; assay: Toxicity in LPS-challenged C57BL/6 mouse model of acute inflammation at 10 mg/kg, ip for 3 days pre-treated for 3 days followed by LPS challenge 24 hrs after last dose and measured 5 hrs post LPS challenge; type: organism-based; conditions: in vivo
Procedure, shortened: (§2)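 Female C57BL/6 mice (12−16 weeks), n = 10 per group, dosed IP once daily on days −3 to −1, then challenged with 300 μg LPS IP 24 h after the last dose. Body weight and signs of acute toxicity were monitored during the pretreatment period.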

[10] = system: Mus musculus; assay: Toxicity in LPS-challenged C57BL/6 mouse model of acute inflammation at 80 mg/kg, ip for 3 days pre-treated for 3 days followed by LPS challenge 24 hrs after last dose and measured 5 hrs post LPS challenge; type: organism-based; conditions: in vivo; procedure, shortened: as §2
[11] = system: Mus musculus; assay: Toxicity in LPS-challenged C57BL/6 mouse model of acute inflammation assessed as changes in body weight at 10 mg/kg, ip for 3 days pre-treated for 3 days followed by LPS challenge 24 hrs after last dose and measured 5 hrs post LPS challenge; type: organism-based; conditions: in vivo; procedure, shortened: as §2
[12] = system: Mus musculus; assay: Toxicity in LPS-challenged C57BL/6 mouse model of acute inflammation assessed as changes in body weight at 80 mg/kg, ip for 3 days pre-treated for 3 days followed by LPS challenge 24 hrs after last dose and measured 5 hrs post LPS challenge; type: organism-based; conditions: in vivo; procedure, shortened: as §2

solubility ([1]; read-out: solubility) [µg/mL] | IC50 [2] [nM] | logD [3] | Compound | further results
388 (≈ 631 µM) | – | – | COc1ccc(S(=O)(=O)N(CC(=O)O)c2ccc(N(CC(=O)O)S(=O)(=O)c3ccc(OC)cc3)c3ccccc23)cc1 | –
– | 10200 | – | COc1ccc(S(=O)(=O)N(CC(=O)O)c2cc(C)c(N(CC(=O)O)S(=O)(=O)c3ccc(OC)cc3)cc2C)cc1 | –
– | 1860 | – | COc1ccc(S(=O)(=O)N(CC(=O)O)c2cccc3c(N(CC(=O)O)S(=O)(=O)c4ccc(OC)cc4)cccc23)cc1 | –
– | 602 | – | COc1ccc(S(=O)(=O)N(CC(=O)O)c2ccc(N(CC(=O)O)S(=O)(=O)c3ccc(OC)cc3)c(OC)c2)cc1 | –
5 (≈ 7.64 µM) | 47.4 | 3.9 | O=C(O)CN(c1ccc(N(CC(=O)O)S(=O)(=O)c2cccc3ccccc23)c2ccccc12)S(=O)(=O)c1cccc2ccccc12 | –
– | – | – | C[C@@H]1C[C@H]2[C@@H]3CCC4=CC(=O)C=C[C@]4(C)[C@@]3(F)[C@@H](O)C[C@]2(C)[C@@]1(O)C(=O)CO | inhibition [4]: Active; inhibition [5]: Active; inhibition [6]: Active; inhibition [7]: Active; inhibition [8]: Active
1200 (≈ 1920 µM) | 42.3 | 2.11 | O=C(O)CN(c1ccc(N(CC(=O)O)S(=O)(=O)c2ccc(Cl)cc2)c2ccccc12)S(=O)(=O)c1ccc(Cl)cc1 | –
1100 (≈ 1820 µM) | 118 | 0.65 | N#Cc1ccc(S(=O)(=O)N(CC(=O)O)c2ccc(N(CC(=O)O)S(=O)(=O)c3ccc(C#N)cc3)c3ccccc23)cc1 | –
– | 1450 | – | COc1ccc(S(=O)(=O)N(CC(=O)O)c2ccc(N(CC(=O)O)S(=O)(=O)c3ccc(OC)cc3)cc2)cc1 | –
1.6 (≈ 2.4 µM) | 50.2 | 5.2 | CC(C)(C)c1ccc(S(=O)(=O)N(CC(=O)O)c2ccc(N(CC(=O)O)S(=O)(=O)c3ccc(C(C)(C)C)cc3)c3ccccc23)cc1 | –
16 (≈ 26 µM) | 66.1 | 0.89 | COc1cccc(S(=O)(=O)N(CC(=O)O)c2ccc(N(CC(=O)O)S(=O)(=O)c3cccc(OC)c3)c3ccccc23)c1 | –
– | 42.2 | 1.89 | CCCCc1ccc(S(=O)(=O)N(CC(=O)O)c2ccc(N(CC(=O)O)S(=O)(=O)c3ccc(CCCC)cc3)c3ccccc23)cc1 | solubility [1]: 0.006 µg/mL (≈ 0.009 µM)
– | 1670 | – | COc1ccc(S(=O)(=O)N(CC(=O)O)c2ccc(N(CC(=O)O)S(=O)(=O)c3ccc(OC)cc3)c(C)c2)cc1 | –
20 (≈ 31.3 µM) | 979 | 3.44 | Cc1cc(C)c(S(=O)(=O)N(CC(=O)O)c2ccc(N(CC(=O)O)S(=O)(=O)c3c(C)cc(C)cc3C)c3ccccc23)c(C)c1 | –
248 (≈ 426 µM) | 18.1 | 0.93 | Cc1ccc(S(=O)(=O)N(CC(=O)O)c2ccc(N(CC(=O)O)S(=O)(=O)c3ccc(C)cc3)c3ccccc23)cc1 | –
12.3 (≈ 17.8 µM) | 122 | 2.81 | O=C(O)CN(c1ccc(N(CC(=O)O)S(=O)(=O)c2ccc(C(F)(F)F)cc2)c2ccccc12)S(=O)(=O)c1ccc(C(F)(F)F)cc1 | –
12.3 (≈ 17 µM) | 179 | 0.93 | O=C(O)CN(c1ccc(N(CC(=O)O)S(=O)(=O)c2ccc(OC(F)(F)F)cc2)c2ccccc12)S(=O)(=O)c1ccc(OC(F)(F)F)cc1 | –
5.7 (≈ 8 µM) | 36.5 | 4.29 | O=C(O)CN(c1ccc(N(CC(=O)O)S(=O)(=O)c2ccc(Br)cc2)c2ccccc12)S(=O)(=O)c1ccc(Br)cc1 | –
5000 (≈ 7480 µM) | – | 1.02 | CC(=O)Nc1ccc(S(=O)(=O)N(CC(=O)O)c2ccc(N(CC(=O)O)S(=O)(=O)c3ccc(NC(C)=O)cc3)c3ccccc23)cc1 | Activity [9]: Non-toxic; Activity [10]: Non-toxic; Activity [11]: Non-toxic; Activity [12]: Non-toxic
183 (≈ 330 µM) | 34.3 | 0.45 | O=C(O)CN(c1ccc(N(CC(=O)O)S(=O)(=O)c2ccccc2)c2ccccc12)S(=O)(=O)c1ccccc1 | –
– | 966 | – | Cc1ccc(S(=O)(=O)N(CC(=O)O)c2ccc(N(CC(=O)O)S(=O)(=O)c3ccc(C)cc3)cc2)cc1 | –
3800 (≈ 6430 µM) | 54.3 | 1.16 | O=C(O)CN(c1ccc(N(CC(=O)O)S(=O)(=O)c2ccc(F)cc2)c2ccccc12)S(=O)(=O)c1ccc(F)cc1 | –
